Where “and” joins values, the source holds several entries; their conditions need not be identical. Equal values may be shown once. Read-outs that look alike come from different tables or passages of the source.
Assays:
[1] = test system: L. braziliensis amastigotes; test: Macrophage infection assay, L. braziliensis amastigotes; assay type: cell-based, Leishmania braziliensis; details: for SI, L. braziliensis amastigotes: selectivity index, macrophage CC50 and amastigote EC50
Method in brief: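 J774 macrophages were plated on coverslips at 1 × 10^5 cells/mL in DMEM with 1% FBS. They were infected with stationary-phase L. braziliensis promastigotes (MHOM/BR/01/BA788; 1:20) for 2 h at room temperature, then 22 h at 35 °C. After washing, cells got test compound (5 or 10 µM, or 10–0.01 µM) in 1% DMSO for 24 h at 37 °C and 5% CO2. Cells were EtOH-fixed and DAPI-stained, and 100–200 macrophages were imaged. % infected cells is relative to DMSO.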

[2] = test system: L. infantum amastigotes; test: Macrophage infection assay, L. infantum amastigotes; assay type: cell-based, Leishmania infantum; details: for SI, L. infantum amastigotes: selectivity index, macrophage CC50 and amastigote EC50
Method in brief: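 J774 macrophages on coverslips (1 × 10^5 cells/mL, DMEM with 1% FBS) were infected with stationary-phase L. infantum promastigotes (1:20) for 2 h at room temperature, then 22 h at 37 °C. After washing, test compound (10–0.01 µM, up to seven concentrations, at least duplicates, 1% DMSO) was added for 24 h at 37 °C. DAPI-stained infected cells were counted by microscopy relative to DMSO. EC50 came from a four-parameter sigmoid fit.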

[3] = biological target: T1, LiTryS (Leishmania infantum, UniProt A4I2Z3); details: read-out: Ki, nucleotide-binding site of the enzyme; ADP; cited from earlier work
T1 sequence (A4I2Z3 1-652): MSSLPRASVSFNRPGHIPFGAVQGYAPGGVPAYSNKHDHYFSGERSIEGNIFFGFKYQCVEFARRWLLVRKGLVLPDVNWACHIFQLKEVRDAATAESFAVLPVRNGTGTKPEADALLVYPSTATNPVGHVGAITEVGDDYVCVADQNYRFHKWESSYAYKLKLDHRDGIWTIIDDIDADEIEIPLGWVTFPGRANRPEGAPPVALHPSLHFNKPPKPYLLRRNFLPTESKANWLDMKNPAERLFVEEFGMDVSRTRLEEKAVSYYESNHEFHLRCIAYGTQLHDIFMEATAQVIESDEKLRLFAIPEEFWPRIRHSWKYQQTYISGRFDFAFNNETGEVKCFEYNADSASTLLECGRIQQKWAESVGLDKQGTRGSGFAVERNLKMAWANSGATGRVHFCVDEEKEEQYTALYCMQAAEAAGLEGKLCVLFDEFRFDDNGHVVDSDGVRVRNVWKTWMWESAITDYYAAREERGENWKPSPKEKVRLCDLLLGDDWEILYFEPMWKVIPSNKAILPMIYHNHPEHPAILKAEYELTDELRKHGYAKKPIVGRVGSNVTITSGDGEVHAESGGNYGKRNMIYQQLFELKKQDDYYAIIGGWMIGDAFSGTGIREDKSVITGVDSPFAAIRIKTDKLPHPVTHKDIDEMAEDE

[4] = biological target: T2, LiTryS (Leishmania infantum trypanothione synthetase) (Leishmania infantum, UniProt A4I2Z3); test: TryS activity end-point assay; assay type: biochemical; details: for IC50: ± 2σ, ∼30 assumed for 50 ± 5% inhibition at 30 µM
T2 sequence (A4I2Z3 1-652): T1 sequence (A4I2Z3 1-652)
Method in brief: (§1)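 Recombinant TryS end-point assay in 100 mM HEPES pH 7.4 with 5 mM DTT, 10 mM MgSO4 and 0.5 mM EDTA. ATP was 150 µM and spermidine 2 mM. GSH was 0.25 mM for LiTryS, 0.05 mM for TbTryS and 0.57 mM for TcTryS. Enzyme started the reaction and BIOMOL Green stopped it after 15 min. A650 was read after 20 min at room temperature. Values were corrected with no-enzyme blanks and for compound interference with phosphate. At least quadruplicates; IC50 is given ± 2σn-1.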

[5] = biological target: T3, TcTryS (Trypanosoma cruzi, UniProt Q9GT49); test: TryS activity end-point assay; assay type: biochemical; details: for IC50: IC50 value, TcTryS, ± 2σ, ~30 assumed for 50 ± 5% inhibition at 30 µM
T3 sequence (Q9GT49 1-647): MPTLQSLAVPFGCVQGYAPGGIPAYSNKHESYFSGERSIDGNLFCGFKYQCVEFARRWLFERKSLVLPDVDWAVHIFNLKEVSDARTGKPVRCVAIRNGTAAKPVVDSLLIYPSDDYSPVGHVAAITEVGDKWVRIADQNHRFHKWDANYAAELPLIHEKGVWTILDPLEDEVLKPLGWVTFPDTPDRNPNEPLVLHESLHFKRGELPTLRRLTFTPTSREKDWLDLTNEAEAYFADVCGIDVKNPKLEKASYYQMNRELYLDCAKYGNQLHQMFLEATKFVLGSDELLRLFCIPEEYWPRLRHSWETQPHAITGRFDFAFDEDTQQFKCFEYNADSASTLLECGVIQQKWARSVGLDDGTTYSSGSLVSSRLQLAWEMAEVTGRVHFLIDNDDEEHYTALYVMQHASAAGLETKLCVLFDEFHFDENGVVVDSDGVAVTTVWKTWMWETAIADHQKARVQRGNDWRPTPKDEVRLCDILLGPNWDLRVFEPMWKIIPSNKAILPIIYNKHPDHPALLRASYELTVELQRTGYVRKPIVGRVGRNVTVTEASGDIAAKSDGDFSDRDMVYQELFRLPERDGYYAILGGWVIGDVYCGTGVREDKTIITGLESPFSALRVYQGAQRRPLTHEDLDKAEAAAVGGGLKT
Method in brief: as §1

[6] = biological target: T4, TbTryS (Trypanosoma brucei brucei, UniProt Q8IEX1); test: TryS activity end-point assay; assay type: biochemical
T4 sequence (Q8IEX1 1-627): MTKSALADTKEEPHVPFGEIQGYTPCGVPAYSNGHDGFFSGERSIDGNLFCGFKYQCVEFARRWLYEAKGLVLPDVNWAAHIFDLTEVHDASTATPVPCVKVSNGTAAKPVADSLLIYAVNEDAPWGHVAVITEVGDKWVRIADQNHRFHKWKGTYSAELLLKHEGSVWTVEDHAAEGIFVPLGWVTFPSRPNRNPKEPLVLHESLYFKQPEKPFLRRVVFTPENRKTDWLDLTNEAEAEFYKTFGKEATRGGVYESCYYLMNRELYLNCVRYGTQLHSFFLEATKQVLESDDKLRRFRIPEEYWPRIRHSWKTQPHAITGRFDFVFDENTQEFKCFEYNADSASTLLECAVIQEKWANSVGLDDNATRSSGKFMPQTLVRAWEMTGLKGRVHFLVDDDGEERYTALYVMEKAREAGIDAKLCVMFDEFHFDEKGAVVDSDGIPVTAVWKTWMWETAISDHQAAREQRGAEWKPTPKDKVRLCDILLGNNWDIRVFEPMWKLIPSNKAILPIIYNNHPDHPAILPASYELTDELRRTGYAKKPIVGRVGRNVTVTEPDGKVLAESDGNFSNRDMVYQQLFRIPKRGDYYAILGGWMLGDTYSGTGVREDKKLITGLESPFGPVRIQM
Method in brief: as §1

[7] = test system: Mouse macrophages from the cell line J774; test: Cytotoxicity assay; assay type: cell-based; details: 24 h, non-infected J774
Method in brief: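 J774 mouse macrophages were grown in DMEM with 10% FBS and penicillin/streptomycin at 37 °C in humidified 5% CO2. Cells were seeded at 6 × 10^4 cells/mL and exposed the next day for 24 h to test compound at 100 to 0.001 µM (200 µM for one compound). The WST-1 signal was read at A450. % cytotoxicity was calculated against DMSO-treated and untreated cells, and CC50 is given ± σn–1.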

[8] = biological target: T1, LiTryS; test: Kinetic assays for LiTryS; assay type: biochemical; details: double reciprocal plots
Method in brief: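 LiTryS in 100 mM HEPES pH 7.4, 10 mM MgSO4, 0.5 mM EDTA, 5 mM DTT at 28 °C. Enzyme-started, linear 15 min, colorimetric stop, A650 after 20 min. Variable GSH 100–3 µM (SP 13 mM, ATP 200 µM); ATP 200–6 µM (SP 13 mM, GSH 250 µM); SP 13–0.41 mM or GSP 250–7.8 µM (ATP 200 µM, GSH 250 µM).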

[9] = test system: L. infantum promastigotes (WT and TryS sKO); test: Intracellular low molecular mass thiols, promastigotes; assay type: cell-based, Leishmania infantum; details: 7 µM, 24 h
Method in brief: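 L. infantum promastigotes (MHOM MA67I7MAP263, WT or TryS single knockout) were seeded at 5 × 10^5/mL in RPMI at 28 °C with 7 µM test compound or 1% DMSO for 24 h. Thiols were reduced with 70 mM NaBH4 in 40 mM HEPES pH 8.0, labelled with 2 mM monobromobimane (70 °C, 3 min) and acid-extracted. They were separated by C18 HPLC against GSH/T(SH)2 standards (2.5–75 nmol), and peak areas are given as % of untreated WT. At least duplicates; unpaired t-test.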

[10] = test system: L. infantum amastigotes (WT and sKO); test: Intracellular low molecular mass thiols, amastigotes in J774 macrophages; assay type: cell-based, Leishmania infantum; details: 1 µM, 24 h, vs non-treated control
Method in brief: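 J774 macrophages at 50% confluence were infected with stationary-phase L. infantum WT or single knockout promastigotes (1:40) for 2 h at room temperature, then 22 h at 37 °C. After washing, cells were treated or not with 1 µM test compound for 24 h. Thiols were reduced with NaBH4, labelled with monobromobimane, then separated by C18 HPLC against standards. Non-infected macrophage GSH was subtracted, and values are fold-change versus non-treated. At least duplicates; t-test.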

[11] = 30 µM, NA = not active (enzyme activity > 95%)

## C[C@@H]1[C@H](O)[C@@H](C)/C=C/C=C/C=C/C=C/C=C/C=C/C=C/[C@H](O[C@@H]2O[C@H](C)[C@@H](O)[C@H](N)[C@@H]2O)C[C@@H]2O[C@](O)(C[C@@H](O)C[C@@H](O)[C@H](O)CC[C@@H](O)C[C@@H](O)CC(=O)O[C@H]1C)C[C@H](O)[C@H]2C(=O)O [Amphotericin B, reference compound]
[1]
  SI, L. braziliensis amastigotes: 59
[2]
  SI, L. infantum amastigotes: 100

## Nc1ncnc2c1ncn2[C@@H]1O[C@H](COP(=O)(O)OP(=O)(O)O)[C@@H](O)[C@H]1O [ADP]
[3]
  Ki: 90 µM

## O=C1Cc2c([nH]c3ccc(Br)cc23)-c2ccc(Cl)cc2N1 [Compound 1, 3-Chlorokenpaullone]
[4]; [11]
  % TryS inhibition at 30 µM, LiTryS: inactive
[5]; [11]
  % TryS inhibition at 30 µM, TcTryS: inactive
[6]; [11]
  % TryS inhibition at 30 µM, TbTryS: inactive
[7]; 200 µM
  % cytotoxicity at 200 µM, macrophages: 0 at 200 µM %

## CC(C)(C)OC(=O)NCCCCNC(=O)CN1C(=O)Cc2c([nH]c3ccc(Br)cc23)-c2ccc(Cl)cc21 [Compound 36]
[4]; IC50 value, LiTryS
  IC50: ~30 µM
[5]
  IC50: 25 µM

## CC(C)(C)OC(=O)N1CCN(CCNC(=O)CN2C(=O)Cc3c([nH]c4ccc(Br)cc34)-c3ccc(Cl)cc32)CC1 [Compound 34]
[4]; IC50 value, LiTryS
  IC50: ~30 µM
[5]
  IC50: 20 µM

## CN1CCN(C(=O)CN2C(=O)Cc3c([nH]c4ccc(Br)cc34)-c3ccc(Cl)cc32)CC1 [Compound 21, 9-Bromo-3-chloro-5-[2-(4-methylpiperazin-1-yl)-2-oxoethyl]-7,12-dihydrobenzo[2,3]azepino[4,5-b]indol-6(5H)one]
[4]; read-out: IC50 value, LiTryS
  IC50: 0.4 ± 0.1 µM
[1]; 10 µM, 24 h, relative to infected non-treated macrophages
  % infection by L. braziliensis at 10 µM: 65 ± 7%
[1]
  SI, L. braziliensis amastigotes: 5
[2]; read-out: EC50, amastigotes L. infantum, intracellular amastigotes in J774, 24 h
  EC50: 1 ± 0.5 µM

## Cl.O=C(CN1C(=O)Cc2c([nH]c3ccc(Br)cc23)-c2ccc(Cl)cc21)N1CCNCC1 [Compound 20]
[4]; IC50 value, LiTryS
  IC50: 0.3 µM
[6]; IC50 value, TbTryS, ± 2σ, ~30 assumed for 50 ± 5% inhibition at 30 µM
  IC50: ~30 µM
[8]; ATP or GSH variable
  Inhibition mode with respect to ATP and GSH: uncompetitive inhibition
[8]; SP or GSP variable
  Inhibition mode with respect to SP and GSP: competitive inhibition
[7]; read-out: CC50, macrophages
  CC50: 8.1 ± 0.1 µM
[1]; 5 µM, 24 h, relative to infected non-treated macrophages
  % infection by L. braziliensis at 5 µM: 15% and 15 ± 1 at 5 µM %
[1]
  SI, L. braziliensis amastigotes: ≥ 21
[2]
  SI, L. infantum amastigotes: 9
[9]; WT cells
  T(SH)2 decrease, WT promastigotes: 88%
[9]; sKO cells, detection limit 0.5 nmol T(SH)2/100 million cells
  T(SH)2 content, sKO promastigotes: undetectable
[10]
  GSH accumulation, WT amastigotes: 16 fold
  GSH accumulation, sKO amastigotes: 10 fold
  T(SH)2 depletion, WT amastigotes: about 40%
  T(SH)2 depletion, sKO amastigotes: ~82%

## O=C(CN1C(=O)Cc2c([nH]c3ccc(Br)cc23)-c2ccc(Cl)cc21)Nc1nncs1 [Compound 16]
[4]; IC50 value, LiTryS
  IC50: ~30 µM
[5]
  IC50: 30 µM
